Measurements as given in ChEMBL document CHEMBL3526011, “Metabolic activation of mefenamic acid leading to mefenamyl-S-acyl-glutathione adduct formation in vitro and in vivo in rat” (Drug Metab Dispos, 2012).
Values belong to the compound of their own block, whether it stands above or below them.

What was measured:
[1] = (§1) Stability in rat liver GST assessed as degradation at 1 uM after 30 mins relative to control; format: ADME, tissue-based; conditions: 0.5 h, 1 µM
Procedure, shortened: (§2)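 Acyl-SG thioesters (1 µM) in 0.1 M phosphate buffer, pH 7.4, 37°C (0.2 ml), with or without rat liver GST at 3 units/ml. Duplicates per time point, quenched at 0–60 min with acidic acetonitrile plus CBZ and analysed directly by LC-MS/MS. Degradation at 30 min expressed relative to the no-GST control.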

[2] = Half life in rat hepatocytes; format: ADME, cell-based, Hepatocyte
Procedure, shortened: (§3)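 Authentic acyl-SG thioesters or acyl glucuronide (1 µM) incubated with rat hepatocytes (2 million cells/ml). Quenched at 0–30 min and analysed by LC-MS/MS for % remaining; average of two incubations per time point; half-life derived from the decline.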

[3] = Drug level in phosphate buffer treated with 1 uM I-SCoA at pH 7.4 at 37 degC in presence of GSH after 60 mins; format: physicochemical; conditions: pH 7.4, 1 h
Procedure, shortened: (§4)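 Acyl-CoA or acyl glucuronide (1 µM) in 0.1 M potassium phosphate, pH 7.4, 37°C, with 10 mM GSH, n=3. Quenched at 0, 15, 30, 45 and 60 min with acetonitrile/3% formic acid containing 1 µM CBZ. The acyl-SG product was measured by LC-MS/MS; mean ± S.D.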

GST = assay: as §1; format: ADME, tissue-based; conditions: rat liver GST; procedure, shortened: as §2
[4] = Drug level in phosphate buffer treated with 1 uM MFA SCoA at pH 7.4 at 37 degC in presence of GSH after 60 mins; format: physicochemical; conditions: pH 7.4, 1 h; procedure, shortened: as §4
Hepatocyte [5] = assay: Drug level in cryopreserved human hepatocytes treated with 100 uM MFA at 10 mins incubation; format: ADME, cell-based
Procedure, shortened: (§5)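 Human hepatocytes, either cryopreserved 20-donor pooled or a single-donor suspension, thawed or warmed at 37°C, washed in William's E (pH 7.4, 4 mM L-glutamate). Cells at 2 million viable/ml, >95% trypan-blue viability. Incubated with 100 µM MFA at 37°C under 95% O2/5% CO2 with orbital shaking, n=3 per time point. Quench: acetonitrile/3% formic acid with CBZ internal standard; LC-MS/MS MRM.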

[6] = Drug level in Sprague-Dawley rat bile treated with 100 mg/kg, ip MFA after 6 hrs by LC-MS/MS analysis; format: ADME, organism-based; set-up: dose 100 mg/kg, route intraperitoneal; conditions: in vivo
Procedure, shortened: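 Male Sprague-Dawley rats (300–330 g, n=3) with bile-duct cannulas, housed in metabolic cages; MFA 100 mg/kg i.p. in water, pH 7.0. Artificial bile-salt supplement infused via duodenal cannula at 1 ml/h. Bile collected over 6 h into phosphoric acid on wet ice, centrifuged, and the supernatant quantified by LC-MS/MS against a linear standard curve of analyte/CBZ peak-area ratios.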

Hepatocyte [7] = assay: Drug level in rat hepatocytes treated with at 100 uM MFA by LC-MS/MS analysis in presence of 1000 uM (-)-borneol (reference value: 334 +/- 76); format: ADME, cell-based
Procedure, shortened: (§6)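 Rat hepatocytes (2 million cells/ml, 0.5 ml) with 100 µM MFA for 10 min, with or without 1000 µM (−)-borneol (glucuronidation inhibitor; DMSO stock, 0.1% v/v final in controls) or 1000 µM lauric acid (acyl-CoA formation inhibitor; aqueous stock, pH 7). Triplicate incubations; LC-MS/MS MRM; results given as nM and as % of control, mean ± S.D.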

Hepatocyte [8] = assay: Drug level in rat hepatocytes treated with 100 uM MFA by reverse phase LC-MS/MS analysis; format: ADME, cell-based
Procedure, shortened: (§7)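 Rat hepatocytes at 2 million viable cells/ml in William's E (pH 7.4) at 37°C under 95% O2/5% CO2, with 100 µM MFA for up to 60 min. Quench times 0–60 min; n=3 incubations per point across three separate studies. Acyl-SG and glucuronide quenched with acidic acetonitrile plus CBZ; acyl-CoA quenched with acetonitrile plus CBZ, then hexane extraction. Positive-ion LC-MS/MS MRM; quantified from analyte/CBZ standard curves.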

Hepatocyte [9] = assay: Drug level in rat hepatocytes treated with at 100 uM MFA by LC-MS/MS analysis in presence of 1000 uM Lauric acid (reference value: 334 +/- 76); format: ADME, cell-based; procedure, shortened: as §6
Hepatocyte [10] = assay: Drug level in rat hepatocytes treated with 500 uM MFA by LC-MS/MS analysis; format: ADME, cell-based
Procedure, shortened: (§8)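 Rat hepatocytes (2 million cells/ml, William's E pH 7.4, 37°C, 95% O2/5% CO2) incubated 10 min with MFA at 0.8–500 µM (11 levels). Quenched and processed for LC-MS/MS MRM of the acyl-SG, acyl glucuronide and acyl-CoA derivatives. Three separate experiments, n=3 incubations per concentration; mean ± S.D.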

[11] = Drug level in phosphate buffer treated with 1 uM MFA-1-beta-O-G at pH 7.4 at 37 degC in presence of GSH after 60 mins; format: physicochemical; conditions: pH 7.4, 1 h; procedure, shortened: as §4
[12] = Increase in drug level in phosphate buffer treated with 1 uM MFA-1-beta-O-G at pH 7.4 at 37 degC in presence of GSH/rat liver GST after 60 mins
Procedure, shortened: (§9)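 Acyl-CoA or acyl glucuronide (1 µM) with 10 mM GSH in 0.1 M potassium phosphate, pH 7.4, 37°C, additionally fortified with rat liver GST (3 units/ml). Up to 60 min; acyl-SG formation measured by LC-MS/MS and compared with incubations lacking GST.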

Hepatocyte [13] = assay: Drug level in rat hepatocytes treated with 100 uM MFA after 60 mins; format: ADME, cell-based; conditions: 1 h; procedure, shortened: as §7
Hepatocyte [14] = assay: Drug level in human hepatocytes treated with 100 uM MFA by sensitive LC-MS/MS MRM analysis; format: ADME, cell-based; procedure, shortened: as §5
[15] = Increase in drug level in phosphate buffer treated with 1 uM MFA-SCoA at pH 7.4 at 37 degC in presence of GSH/rat liver GST after 60 mins; procedure, shortened: as §9
Hepatocyte [16] = assay: Drug level in single-donor human hepatocytes in suspension treated with 100 uM MFA at 60 mins incubation; conditions: 1 h
Hepatocyte [17] = assay: Retention time in rat hepatocytes treated with 100 uM MFA by positive ion LC-MS/MS analysis; format: ADME, cell-based; procedure, shortened: as §7
Hepatocyte [18] = assay: Drug level in rat hepatocytes treated with at 100 uM MFA by LC-MS/MS analysis in presence of 1000 uM (-)-borneol (reference value: 619 +/-158); format: ADME, cell-based; procedure, shortened: as §6
Hepatocyte [19] = assay: Drug level in rat hepatocytes treated with at 100 uM MFA by LC-MS/MS analysis in presence of 1000 uM Lauric acid (reference value: 619 +/-158); format: ADME, cell-based; procedure, shortened: as §6
Hepatocyte [20] = assay: Drug level in rat hepatocytes treated with 62.5 uM MFA by LC-MS/MS analysis; format: ADME, cell-based; procedure, shortened: as §8
[21] = Half life in rat hepatocytes at 1 uM; format: ADME, cell-based, Hepatocyte; procedure, shortened: as §3
[22] = Half life in potassium phosphate buffer at 1 uM at pH 7.4 at 37 degC; format: physicochemical
Procedure, shortened: (§10)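 Acyl-CoA and acyl glucuronide (1 µM, separate incubations) in 0.1 M potassium phosphate, pH 7.4, 37°C, without GSH. Quenched at 0, 5, 8 and 15 h, n=3 per time point; % remaining determined by LC-MS/MS.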

Hepatocyte [23] = assay: Drug level in rat hepatocytes treated with 15.6 uM MFA by LC-MS/MS analysis; format: ADME, cell-based; procedure, shortened: as §8
Hepatocyte [24] = assay: Drug level in rat hepatocytes treated with at 100 uM MFA by LC-MS/MS analysis in presence of 1000 uM Lauric acid (reference value: 9.1 +/- 4.5); format: ADME, cell-based; procedure, shortened: as §6
[25] = Stability in potassium phosphate buffer at 1 uM at pH 7.4 at 37 degC; format: physicochemical; conditions: pH 7.4, 1 µM; procedure, shortened: as §10
Hepatocyte [26] = assay: Drug level in rat hepatocytes treated with at 100 uM MFA by LC-MS/MS analysis in presence of 1000 uM (-)-borneol (reference value: 9.1 +/- 4.5); format: ADME, cell-based; procedure, shortened: as §6
[27] = Drug metabolism in human hepatocytes assessed as MFA-SCoA at 100 uM by reverse phase LC-MS/MS analysis; format: ADME, cell-based, Hepatocyte
Procedure, shortened: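 MFA 100 µM with human hepatocytes (2 million viable cells/ml, William's E pH 7.4, 37°C, 95% O2/5% CO2). For the acyl-CoA thioester, quench was acetonitrile without formic acid plus CBZ, followed by hexane extraction. The aqueous layer was analysed by positive-ion LC-MS/MS MRM (m/z 991→224 and 484).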

[28] = Drug metabolism in rat hepatocytes assessed as MFA-SG at 100 uM by sensitive LC-MS/MS MRM analysis; format: ADME, cell-based, Hepatocyte; procedure, shortened: as §7
[29] = Drug metabolism in rat hepatocytes assessed as MFA-SCoA at 100 uM by reverse phase LC-MS/MS analysis; format: ADME, cell-based, Hepatocyte; procedure, shortened: as §7
[30] = Drug metabolism in rat hepatocytes assessed as MFA-1-beta-O-G at 100 uM by positive ion LC-MS/MS analysis; format: ADME, cell-based, Hepatocyte; procedure, shortened: as §7
[31] = Drug metabolism in rat hepatocytes assessed as MFA-SCoA by LC-MS/MS analysis; format: ADME, cell-based, Hepatocyte; procedure, shortened: as §8
[32] = Drug metabolism in rat hepatocytes assessed as I-SG thioester at 100 uM at 10 mins incubation by LC-MS/MS analysis; format: ADME, cell-based, Hepatocyte
Procedure, shortened: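 Rat hepatocytes (2 million cells/ml, William's E pH 7.4, 37°C, 95% O2/5% CO2) incubated with (R)-ibuprofen 100 µM for 10 min, n=3. Quenched with acetonitrile/3% formic acid containing CBZ. The acyl-SG thioester was quantified by LC-MS/MS against a linear acyl-SG/CBZ peak-area-ratio standard curve.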

[33] = Drug metabolism in rat hepatocytes assessed as acyl migration isomers at 100 uM by positive ion LC-MS/MS analysis; format: ADME, cell-based, Hepatocyte
[34] = Drug metabolism in human hepatocytes assessed as MFA-SG at 100 uM by sensitive LC-MS/MS MRM analysis; format: ADME, cell-based, Hepatocyte; procedure, shortened: as §5

Structure (SMILES): N[C@@H](CCC(=O)N[C@@H](CSC(=O)Cc1ccccc1Nc1c(Cl)cccc1Cl)C(=O)NCC(=O)O)C(=O)O
- Stability [1]: Unstable
- half-life [2]: 1 min

Structure (SMILES): CC(C)Cc1ccc(C(C)C(=O)SC[C@H](NC(=O)CC[C@H](N)C(=O)O)C(=O)NCC(=O)O)cc1 (some centres undefined)
- Drug metabolism [3]: 440 nM
- metabolised at 0.5 h, 1 µM (GST): 11%
- half-life [2]: 4 min
- Drug metabolism [4]: 440 nM

Structure (SMILES): Cc1cc(CC(=O)SC[C@H](NC(=O)CC[C@H](N)C(=O)O)C(=O)NCC(=O)O)n(C)c1C(=O)c1ccc(Cl)cc1
- half-life [2]: 0.8 min

Structure (SMILES): Cc1cccc(Nc2ccccc2C(=O)SCCNC(=O)CCNC(=O)C(O)C(C)(C)COP(=O)(O)OP(=O)(O)OC[C@H]2O[C@@H](n3cnc4c(N)ncnc43)[C@H](O)[C@@H]2OP(=O)(O)O)c1C (some centres undefined)
- Drug metabolism (Hepatocyte [23]): 6 nM
- Drug metabolism (Hepatocyte [24]): 3.8 nM
- Stability [25]: Stable
- Drug metabolism (Hepatocyte [8]): metabolite_detected
- Drug metabolism (Hepatocyte [26]): 8.8 nM

Second part, led by results:

- Drug metabolism (Hepatocyte [5]): 1 nM
- Drug uptake [6]: 17.4 µg
- Drug metabolism (Hepatocyte [7]): 387 nM
- Drug metabolism (Hepatocyte [8]): metabolite_detected
- Drug metabolism (Hepatocyte [9]): 113 nM
- Drug metabolism (Hepatocyte [10]): 230 nM
- Drug metabolism [11]: 2.7 nM
- Drug metabolism [4]: 208 nM
- Drug metabolism (Hepatocyte [13]): 50 nM
- Drug metabolism (Hepatocyte [14]): metabolite_detected
Structure (SMILES): Cc1cccc(Nc2ccccc2C(=O)SC[C@H](NC(=O)CC[C@H](N)C(=O)O)C(=O)NCC(=O)O)c1C
- fold change (FC) [12]: 6
- fold change (FC) [15]: 1.3

- Drug metabolism (Hepatocyte [5]): 3500 nM
- Drug uptake [6]: 2000 µg
- Drug metabolism (Hepatocyte [16]): 18.6 µM
- Drug metabolism (Hepatocyte [10]): 460 nM
- Retention_time (Hepatocyte [17]): 11 min
- Drug metabolism (Hepatocyte [18]): 55.1 nM
- Drug metabolism (Hepatocyte [13]): 1560 nM
- Drug metabolism (Hepatocyte [19]): 198 nM
- Drug metabolism (Hepatocyte [20]): 700 nM
- half-life at 1 µM [21]: > 60 min
- half-life at 1 µM [22]: 990 min
Structure (SMILES): Cc1cccc(Nc2ccccc2C(=O)O[C@@H]2O[C@H](C(=O)O)[C@@H](O)[C@H](O)[C@H]2O)c1C

- Drug uptake [6]: 4 µg
- Drug metabolism [27]: metabolite_not_detected
- Drug metabolism [28]: metabolite_detected
- Drug metabolism [29]: metabolite_detected
- Drug metabolism [30]: metabolite_detected
- Drug metabolism [31]: Dose-dependent effect
- Drug metabolism [32]: 3 nM
- Drug metabolism [33]: metabolite_not_detected
- Drug metabolism [34]: metabolite_detected
Structure (SMILES): Cc1cccc(Nc2ccccc2C(=O)O)c1C [MEFENAMIC ACID]
